The text below walks through data of ChEMBL document CHEMBL1158066, “Phytochemical constituents from Salsola tetrandra” (J Nat Prod, 2006).

Converted amounts (≈) assume the structure as drawn. Some results are limits rather than exact numbers.

Data set [1] has as its system Micrococcus luteus. The data set can be described thus: Antibacterial activity against sMicrococcus luteus NCIMB 8166 by microdilution method. The data set is classed as functional. In a few lines:
(§1)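 Liquid-medium broth microdilution. Strains kept at -70 °C in glycerol Mueller-Hinton broth; fresh subcultures used for each run. Final inoculum (1-5) × 10^5 cfu/mL. MIC taken as the lowest concentration preventing visible growth. MBC taken as the concentration killing ≥99.9% of the initial inoculum, confirmed by subculturing dilutions onto TSA agar at 30 °C for 18-24 h.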

Data set [2] has as its system Staphylococcus aureus. The data set can be described thus: Antibacterial activity against Staphylococcus aureus ATCC 29213 by microdilution method. In kind it is functional. In a few lines:
as §1

The test system of data set [3] is Staphylococcus epidermidis. The data set can be described thus: Antibacterial activity against Staphylococcus epidermidis NCIMB 8853 by microdilution method. In kind it is functional. In a few lines:
as §1
In general terms: Broth dilution looks for growth in wells or tubes with falling amounts of substance.

Data set [4] has as its system Escherichia coli. Description: Antibacterial activity against sEscherichia coli ATCC 35218 by microdilution method. In kind it is functional. In a few lines:
as §1

In data set [5] the test system is Pseudomonas aeruginosa. Description: Antibacterial activity against Pseudomonas aeruginosa ATCC 27853 by microdilution method. The data set is classed as functional. In a few lines:
as §1

Data set [6] can be described thus: Toxicity against Artemia salina. In kind it is organism-based. As to conditions: in vivo, read-out: ED50 (the source's name). In a few lines: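 Brine shrimp lethality bioassay; the endpoint is death, reported as ED50 in µM.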

For orientation: MBC means the smallest concentration meeting the test's criterion for killing. Lower therefore signals more potent killing. A word on the MIC: it is the lowest concentration found to suppress growth. For the compound `COc1cc(/C=C/C(=O)NC[C@@H](O)c2ccc(O)cc2)ccc1O`, the MBC in data set [1] is 700 µg/mL (≈ 2130 µM); in data set [2], 600 µg/mL (≈ 1820 µM); in data set [3], > 700 µg/mL; in data set [4] it was 700 µg/mL (≈ 2130 µM). Further, the MIC in data set [1] was 400 µg/mL (≈ 1210 µM); in data set [2], 200 µg/mL (≈ 607 µM); in data set [3], 600 µg/mL (≈ 1820 µM); in data set [4], 400 µg/mL (≈ 1210 µM); in data set [5], > 700 µg/mL.

On to `CCCCCC(O)C(O)/C=C/C(O)CCCCCCCC(=O)O` (centres undefined), for which the minimum bactericidal concentration (MBC) was 500 µg/mL (≈ 1510 µM) in data set [1], > 700 µg/mL in data set [2] and > 700 µg/mL in data set [3]. Besides, the minimal inhibitory concentration (MIC) was 400 µg/mL (≈ 1210 µM) in data set [1]; 500 µg/mL (≈ 1510 µM) in data set [2]; 600 µg/mL (≈ 1820 µM) in data set [3]; > 700 µg/mL in data set [4]; > 700 µg/mL in data set [5].

Turning to `COc1cc(O[C@@H]2O[C@H](CO)[C@@H](O)[C@H](O)[C@H]2O)cc(OC)c1OC`, the MBC in data set [1], in data set [2] and in data set [3] was > 700 µg/mL throughout. The MIC in data set [1] was 500 µg/mL (≈ 1440 µM); in data set [2], 700 µg/mL (≈ 2020 µM); in data set [3], 600 µg/mL (≈ 1730 µM); in data set [4], > 700 µg/mL; in data set [5], > 700 µg/mL. Besides, the LC50 in data set [6] was determined as 28.9 µM.

On to `C=C[C@](C)(CC/C=C(\C)CO)O[C@@H]1O[C@H](CO)[C@@H](O)[C@H](O)[C@H]1O`, for which the MBC in data set [1], in data set [2] and in data set [3] was > 700 µg/mL in each case. The minimum inhibitory concentration (MIC) in data set [1] is 600 µg/mL (≈ 1810 µM); in data set [2], 700 µg/mL (≈ 2110 µM); in data set [3], 700 µg/mL (≈ 2110 µM); in data set [4] it was > 700 µg/mL; in data set [5], > 700 µg/mL. The LC50 in data set [6] turned out to be 21.8 µM.

As for `CC/C=C\CC(O)C(O)/C=C/C(O)CCCCCCCC(=O)O` (centres undefined), the results for the MBC in data set [1], in data set [2] and in data set [3] were 500 µg/mL (≈ 1520 µM), > 700 µg/mL and > 700 µg/mL, respectively. The MIC in data set [1] was 400 µg/mL (≈ 1220 µM); in data set [2], 500 µg/mL (≈ 1520 µM); in data set [3], 600 µg/mL (≈ 1830 µM); in data set [4], > 700 µg/mL; in data set [5], > 700 µg/mL.

With `CC(=O)/C=C/[C@@]12O[C@]1(C)C[C@@H](O)[C@H](O[C@@H]1O[C@H](CO)[C@@H](O)[C@H](O)[C@H]1O)C2(C)C`, the MBC in data set [1], in data set [2] and in data set [3] was > 700 µg/mL each time. In addition, the MIC is 500 µg/mL (≈ 1240 µM) in data set [1]; 700 µg/mL (≈ 1740 µM) in data set [2]; 600 µg/mL (≈ 1490 µM) in data set [3]; > 700 µg/mL in data set [4]; > 700 µg/mL in data set [5]. In data set [6], the LC50 is 10.9 µM.

As for `COc1cc(/C=C/C(=O)NCCc2ccc(O)cc2)ccc1O` [N-TRANS-FERULOYL TYRAMINE], the MBC in data set [1] and in data set [2] was > 700 µg/mL throughout. Moreover, the MIC in data set [1] is 500 µg/mL (≈ 1600 µM); in data set [2] it was 500 µg/mL (≈ 1600 µM); in data set [3], > 700 µg/mL; in data set [4], > 700 µg/mL; in data set [5] it was > 700 µg/mL.

As for `N#C[C@H](O[C@@H]1O[C@H](CO)[C@@H](O)[C@H](O)[C@H]1O)c1ccc(O)cc1` [TAXIPHYLLIN], the MBC in data set [1] was 500 µg/mL (≈ 1610 µM); in data set [2] it was 700 µg/mL (≈ 2250 µM); in data set [3] it was > 700 µg/mL; in data set [4] it was > 700 µg/mL. In addition, the MIC in data set [1] is 200 µg/mL (≈ 642 µM); in data set [2] it was 400 µg/mL (≈ 1280 µM); in data set [3], 500 µg/mL (≈ 1610 µM); in data set [4], 600 µg/mL (≈ 1930 µM); in data set [5], > 700 µg/mL. Besides, in data set [6], the LC50 turned out to be 0.96 µM.
